In brackets after ≈: the same amount, converted by molar mass.
Key:
Type in all cases: functional
Plasmodium falciparum [1] = test: Antimalarial schizonticidal activity against Plasmodium falciparum 3D7 infected erythrocytes at 10 ug/ml after 30-39 hrs
How it was run: (§1)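 Schizont maturation test (WHO protocol, minor modifications): drug dilutions in complete RPMI 1640 with parasite added. Final culture was 3–4% hematocrit and 1.0–2.0% parasitized erythrocytes (>95% rings), with 0.5% AlbuMax II and 15 µM hypoxanthine. Incubated 30–39 h at 37 °C under 5% CO2. Giemsa-stained thin smears were scored for schizont maturation relative to untreated controls, giving % schizont inhibition at each concentration.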

Plasmodium falciparum [2] = test: Antimalarial schizonticidal activity against Plasmodium falciparum 3D7 infected erythrocytes at 5 ug/ml after 30-39 hrs; how it was run: as §1
Plasmodium falciparum [3] = test: Antimalarial schizonticidal activity against Plasmodium falciparum 3D7 infected erythrocytes at 2.5 ug/ml after 30-39 hrs; how it was run: as §1
Plasmodium falciparum [4] = test: Antimalarial schizonticidal activity against Plasmodium falciparum 3D7 infected erythrocytes at 1.25 ug/ml after 30-39 hrs; how it was run: as §1
Plasmodium falciparum [5] = test: Antimalarial schizonticidal activity against Plasmodium falciparum 3D7 infected erythrocytes at 0.78 ug/ml after 30-39 hrs; how it was run: as §1
Plasmodium falciparum [6] = test: Antimalarial schizonticidal activity against Plasmodium falciparum 3D7 infected erythrocytes at 0.39 ug/ml after 30-39 hrs; how it was run: as §1
Plasmodium falciparum [7] = test: Antimalarial schizonticidal activity against Plasmodium falciparum 3D7 infected erythrocytes at 0.09 ug/ml after 30-39 hrs; how it was run: as §1
Plasmodium falciparum [8] = test: Antimalarial activity schizonticidal against Plasmodium falciparum 3D7 infected erythrocytes at 0.05 ug/ml after 30-39 hrs; how it was run: as §1
Plasmodium falciparum [9] = test: Antimalarial schizonticidal activity against Plasmodium falciparum 3D7 infected erythrocytes at 0.19 ug/ml after 30-39 hrs; how it was run: as §1
Plasmodium falciparum [10] = test: Antimalarial schizonticidal activity against Plasmodium falciparum 3D7 infected erythrocytes after 30-39 hrs; how it was run: as §1

Compound | inhibition at 10 µg/mL (Plasmodium falciparum [1]) [%] | inhibition at 5 µg/mL (Plasmodium falciparum [2]) [%] | inhibition at 2.5 µg/mL (Plasmodium falciparum [3]) [%] | inhibition at 1.25 µg/mL (Plasmodium falciparum [4]) [%] | inhibition at 0.78 µg/mL (Plasmodium falciparum [5]) [%] | inhibition at 0.39 µg/mL (Plasmodium falciparum [6]) [%] | inhibition at 0.09 µg/mL (Plasmodium falciparum [7]) [%] | inhibition at 0.05 µg/mL (Plasmodium falciparum [8]) [%] | inhibition at 0.19 µg/mL (Plasmodium falciparum [9]) [%] | MIC (Plasmodium falciparum [10]) [µg/mL]
COC(=O)C1=C(Nc2ccccc2)CC(c2ccc(OCc3ccccc3)cc2)N(c2ccccc2)C1c1ccc(OCc2ccccc2)cc1 (centres undefined) | 23 | 2 | 2 | 0 | – | – | – | – | – | –
CCOC(=O)C1=C(Nc2ccc(OC)cc2)CC(c2cccc(Cl)c2)N(c2ccc(OC)cc2)C1c1cccc(Cl)c1 (centres undefined) | 100 | 92 | 50 | 16 | – | – | – | – | – | –
CCOC(=O)C1=C(Nc2ccc(Cl)cc2)CC(c2ccc(Cl)cc2)N(c2ccc(Cl)cc2)C1c1ccc(Cl)cc1 (centres undefined) | 83 | 66 | 0 | 0 | – | – | – | – | – | –
COC(=O)C1=C(Nc2ccc(Cl)cc2)CC(c2ccc(F)cc2)N(c2ccc(Cl)cc2)C1c1ccc(F)cc1 (centres undefined) | 100 | 100 | 100 | 93 | – | – | – | – | – | –
COC(=O)C1=C(Nc2ccc(OC)cc2)CC(c2cccc(Cl)c2)N(c2ccc(OC)cc2)C1c1cccc(Cl)c1 (centres undefined) | 100 | 100 | 100 | 33 | – | – | – | – | – | –
CCOC(=O)C1=C(Nc2ccccc2)CC(c2ccccc2)N(c2ccccc2)C1c1ccccc1 (centres undefined) | 100 | 100 | 92 | 25 | – | – | – | – | – | –
COC(=O)C1=C(Nc2ccc(OC)cc2)CC(c2ccc(OC)cc2)N(c2ccc(OC)cc2)C1c1ccc(OC)cc1 (centres undefined) | 100 | 100 | 90 | 86 | – | – | – | – | – | –
CCOC(=O)C1=C(Nc2ccc(Cl)cc2)CC(c2cccs2)N(c2ccc(Cl)cc2)C1c1cccs1 (centres undefined) | 100 | 100 | 93 | 86 | – | – | – | – | – | –
COC(=O)C1=C(Nc2ccc(OC)cc2)CC(c2ccc(F)cc2)N(c2ccc(OC)cc2)C1c1ccc(F)cc1 (centres undefined) | 100 | 100 | 100 | 100 | 100 | 100 | 100 | 91 | 100 | –
COC(=O)C1=C(Nc2ccccc2)CC(c2ccc(F)cc2)N(c2ccccc2)C1c1ccc(F)cc1 (centres undefined) | 100 | 100 | 100 | 100 | 100 | 100 | 33 | 16 | 75 | –
COC(=O)C1=C(Nc2ccccc2)CC(c2ccc(OC)cc2)N(c2ccccc2)C1c1ccc(OC)cc1 (centres undefined) | 100 | 100 | 100 | 100 | 94 | 67 | 45 | 25 | 47 | –
COC(=O)C1=C(Nc2ccc(OC)cc2)CC(c2cccs2)N(c2ccc(OC)cc2)C1c1cccs1 (centres undefined) | 100 | 100 | 100 | 100 | 100 | 100 | 25 | 16 | 75 | –
COC(=O)C1=C(Nc2ccc(Cl)cc2)CC(c2ccc(OC)cc2)N(c2ccc(Cl)cc2)C1c1ccc(OC)cc1 (centres undefined) | 100 | 100 | 100 | 100 | 95 | 75 | 33 | 16 | 41 | –
CCN(CC)CCCC(C)Nc1ccnc2cc(Cl)ccc12 (centres undefined) [CHLOROQUINE] | 100 | 100 | 97 | 86 | 100 | 100 | 86 | 54 | 97 | 0.025 (≈ 0.0782 µM)
COC(=O)C1=C(Nc2ccc(Cl)cc2)CC(c2ccc(Br)cc2)N(c2ccc(Cl)cc2)C1c1ccc(Br)cc1 (centres undefined) | 33 | 0 | 0 | 0 | – | – | – | – | – | –
COC(=O)C1=C(Nc2ccccc2)CC(c2ccccc2)N(c2ccccc2)C1c1ccccc1 (centres undefined) | 100 | 100 | 100 | 100 | 96 | 90 | 0 | 0 | 33 | –
COC(=O)C1=C(Nc2ccc(OC)cc2)CC(c2ccc(Br)cc2)N(c2ccc(OC)cc2)C1c1ccc(Br)cc1 (centres undefined) | 100 | 100 | 95 | 33 | – | – | – | – | – | –
COC(=O)C1=C(Nc2ccccc2)CC(c2cccc(Cl)c2)N(c2ccccc2)C1c1cccc(Cl)c1 (centres undefined) | 100 | 81 | 81 | 46 | – | – | – | – | – | –
CCOC(=O)C1=C(Nc2ccccc2)CC(c2cccnc2)N(c2ccccc2)C1c1cccnc1 (centres undefined) | 100 | 100 | 100 | 100 | 100 | 100 | 42 | 42 | 97 | –
COC(=O)C1=C(Nc2ccc(Br)cc2)CC(c2ccc(OC)cc2)N(c2ccc(Br)cc2)C1c1ccc(OC)cc1 (centres undefined) | 100 | 100 | 91 | 25 | – | – | – | – | – | –
COC(=O)C1=C(Nc2ccccc2)CC(c2ccc(Br)cc2)N(c2ccccc2)C1c1ccc(Br)cc1 (centres undefined) | 100 | 100 | 85 | 46 | – | – | – | – | – | –
CCOC(=O)C1=C(Nc2ccc(OC)cc2)CC(c2ccccc2)N(c2ccc(OC)cc2)C1c1ccccc1 (centres undefined) | 100 | 100 | 100 | 100 | 66 | 33 | 0 | 0 | 0 | –

Source: ChEMBL document CHEMBL1140869, “Organocatalyzed highly atom economic one pot synthesis of tetrahydropyridines as antimalarials” (2009)
